Results published in ChEMBL document CHEMBL4715682, “Potent trifluoromethoxy, trifluoromethylsulfonyl, trifluoromethylthio and pentafluorosulfanyl containing (1,3,4-oxadiazol-2-yl)benzamides against drug-resistant Gram-positive bacteria” (RSC Med Chem, 2020).
Values after ≈ are worked out from the molar mass of the structure shown. Active and inactive are the calls of the source. The rule behind the calls is not given here.

Key:
Staphylococcus aureus [1] = test: Bacteriostatic activity against methicillin-resistant Staphylococcus aureus ATCC 33592 assessed as reduction in bacterial growth incubated for 18 hrs by CLSI method; assay type: functional
Staphylococcus aureus [2] = test: Antibacterial activity against vancomycin-resistant Staphylococcus aureus 10 assessed as inhibition of visible bacterial growth incubated for 18 to 20 hrs by CLSI method; assay type: functional; settings: time 18-20 hrs
How it was run: (§1)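 CLSI broth microdilution. Strains grown aerobically overnight on tryptic soy agar at 37 °C, adjusted to 0.5 McFarland and diluted in cation-adjusted Mueller–Hinton broth to about 5×10^5 CFU/mL. Compounds and control drugs serially diluted across the plate. Incubated aerobically at 37 °C for 18-20 h. MIC is the lowest concentration with no visible growth.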

Staphylococcus aureus [3] = test: Antibacterial activity against methicillin-resistant Staphylococcus aureus NRS483 assessed as inhibition of visible bacterial growth incubated for 18 to 20 hrs by CLSI method; assay type: functional; settings: time 18-20 hrs; how it was run: as §1
Staphylococcus aureus [4] = test: Antibacterial activity against methicillin-sensitive Staphylococcus aureus ATCC 6538 assessed as inhibition of visible bacterial growth incubated for 18 to 20 hrs by CLSI method; assay type: functional; settings: time 18-20 hrs; how it was run: as §1
Enterococcus faecalis [5] = test: Antibacterial activity against vancomycin- resistant Enterococcus faecalis ATCC 51299 assessed as inhibition of visible bacterial growth incubated for 18 to 20 hrs by CLSI method; assay type: functional; settings: time 18-20 hrs; how it was run: as §1
Caco-2 = test: Cytotoxicity against human Caco2 cells assessed as reduction in cell viability at 128 ug/ml incubated for 2 hrs by MTS assay; assay type: cell-based; settings: caco-2, 2 h, dose 128 µg/ml
Staphylococcus aureus [6] = test: Antibacterial activity against methicillin-resistant Staphylococcus aureus NRS385 assessed as inhibition of visible bacterial growth incubated for 18 to 20 hrs by CLSI method; assay type: functional; settings: time 18-20 hrs; how it was run: as §1
Staphylococcus aureus [7] = test: Antibacterial activity against methicillin-resistant Staphylococcus aureus NRS 119 assessed as inhibition of visible bacterial growth incubated for 18 to 20 hrs by CLSI method; assay type: functional; settings: time 18-20 hrs; how it was run: as §1
Enterococcus faecalis [8] = test: Antibacterial activity against vancomycin- resistant Enterococcus faecalis ATCC 700221 assessed as inhibition of visible bacterial growth incubated for 18 to 20 hrs by CLSI method; assay type: functional; settings: time 18-20 hrs; how it was run: as §1
Staphylococcus aureus [9] = test: Antibacterial activity against methicillin-resistant Staphylococcus aureus NRS382 assessed as inhibition of visible bacterial growth incubated for 18 to 20 hrs by CLSI method; assay type: functional; settings: time 18-20 hrs; how it was run: as §1
Staphylococcus aureus [10] = test: Antibacterial activity against Staphylococcus aureus ATCC 25923 assessed as inhibition of visible bacterial growth incubated for 18 to 20 hrs by CLSI method; assay type: functional; settings: time 18-20 hrs; how it was run: as §1
Acinetobacter baumannii = test: Antibacterial activity against Acinetobacter baumannii ATCC 19606 RW4 assessed as inhibition of visible bacterial growth at 16 ug/ml incubated for 18 to 20 hrs by CLSI method; assay type: functional, organism-based; settings: ATCC 19606 = CIP 70.34 = JCM 6841 RW4, dose 16.0 µg/ml, time 18-20 hrs; how it was run: as §1
[11] = Hemolytic activity in human RBC at 128 ug/ml incubated for 60 mins relative to control; assay type: ADME, cell-based, Erythrocyte; settings: red blood cells (erythrocytes), dose 128 µg/ml, read-out: Activity
How it was run: (§2)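 Single-donor human erythrocytes as a 5% v/v suspension in PBS. Compounds serially diluted in PBS, in triplicate, and incubated with RBCs at 37 °C for 60 min. PBS served as the negative control and Triton-X as the positive control. Samples spun at 4,000 rpm for 5 min and supernatant absorbance read at 540 nm. Percent hemolysis = 100×(sample−negative)/(positive−negative).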

Staphylococcus aureus [12] = test: Antibacterial activity against vancomycin-resistant Staphylococcus aureus 12 assessed as inhibition of visible bacterial growth incubated for 18 to 20 hrs by CLSI method; assay type: functional; settings: time 18-20 hrs; how it was run: as §1
Escherichia coli = test: Antibacterial activity against Escherichia coli ATCC 25404 assessed as inhibition of visible bacterial growth at 16 ug/ml incubated for 18 to 20 hrs by CLSI method; assay type: functional, organism-based; settings: B ATCC 25404, dose 16.0 µg/ml, time 18-20 hrs; how it was run: as §1
Staphylococcus aureus [13] = test: Synergistic antibacterial activity against methicillin-resistant Staphylococcus aureus ATCC 33592 assessed as fractional inhibitory concentration index in presence of methicillin by checkerboard assay; assay type: functional
Staphylococcus aureus [14] = test: Synergistic antibacterial activity against methicillin-resistant Staphylococcus aureus ATCC 33592 assessed as fractional inhibitory concentration index in presence of linezolid by checkerboard assay; assay type: functional
Staphylococcus aureus [15] = test: Antibacterial activity against methicillin-resistant Staphylococcus aureus NRS384 assessed as inhibition of visible bacterial growth incubated for 18 to 20 hrs by CLSI method; assay type: functional; settings: time 18-20 hrs; how it was run: as §1
Staphylococcus aureus [16] = test: Antibacterial activity against methicillin-resistant Staphylococcus aureus NRS387 assessed as inhibition of visible bacterial growth incubated for 18 to 20 hrs by CLSI method; assay type: functional; settings: time 18-20 hrs; how it was run: as §1
[17] = test system: Staphylococcus epidermidis; test: Antibacterial activity against Staphylococcus epidermidis NRS101 assessed as inhibition of visible bacterial growth incubated for 18 to 20 hrs by CLSI method; assay type: functional; settings: time 18-20 hrs
How it was run: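 Broth microdilution per CLSI. Strains grown aerobically overnight on TSA at 37 °C, suspended to 0.5 McFarland, diluted in CAMHB to about 5×10^5 CFU/mL. Agents serially diluted across plate; aerobic incubation 37 °C for 18-20 h. MIC = lowest concentration completely preventing visible growth.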

Staphylococcus aureus [18] = test: Synergistic antibacterial activity against methicillin-resistant Staphylococcus aureus ATCC 33592 assessed as fractional inhibitory concentration index in presence of daptomycin by checkerboard assay; assay type: functional
Staphylococcus aureus [19] = test: Antibacterial activity against methicillin-resistant Staphylococcus aureus USA400 infected in mouse J774 cells assessed as log reduction in intracellular growth at 8 ug/ml incubated for 18 to 22 hrs; assay type: functional; settings: dose 8 µg/ml; time 18-22 hrs
How it was run: (§3)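 J774 murine macrophages grown in DMEM with 10% FBS at 37 °C, 5% CO2. Cells infected with MRSA USA400 at MOI about 10:1 for 1 h, then washed with gentamicin to remove extracellular bacteria. Agents added at 8 or 16 μg/mL in triplicate, with DMSO vehicle control, for 24 h. Cells lysed with 0.1% Triton-X, lysates plated on tryptic soy agar, and CFU counted after 18-22 h at 37 °C. Analysed by two-way ANOVA with Dunnett's test.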

Staphylococcus aureus [20] = test: Antibacterial activity against methicillin-resistant Staphylococcus aureus NRS123 assessed as inhibition of visible bacterial growth incubated for 18 to 20 hrs by CLSI method; assay type: functional; settings: time 18-20 hrs; how it was run: as §1
[21] = Hemolytic activity in human RBC at 32 ug/ml incubated for 60 mins relative to control; assay type: ADME, cell-based, Erythrocyte; settings: red blood cells (erythrocytes), at 32 µg/mL, read-out: Activity; how it was run: as §2
Staphylococcus aureus [22] = test: Antibacterial activity against methicillin-resistant Staphylococcus aureus USA400 infected in mouse J774 cells assessed as log reduction in intracellular growth at 16 ug/ml incubated for 18 to 22 hrs; assay type: functional; settings: dose 16 µg/ml; time 18-22 hrs; how it was run: as §3
Staphylococcus aureus [23] = test: Antibacterial activity against methicillin-resistant Staphylococcus aureus NRS383 assessed as inhibition of visible bacterial growth incubated for 18 to 20 hrs by CLSI method; assay type: functional; settings: time 18-20 hrs; how it was run: as §1
Pseudomonas aeruginosa = test: Antibacterial activity against Pseudomonas aeruginosa ATCC 27853 assessed as inhibition of visible bacterial growth at 16 ug/ml incubated for 18 to 20 hrs by CLSI method; assay type: functional, organism-based; settings: dose 16.0 µg/ml, time 18-20 hrs; how it was run: as §1
J774 = test: Cytotoxicity against mouse J774 cells assessed as reduction in cell viability at 32 ug/ml incubated for 24 hrs by MTS assay; assay type: cell-based; settings: j774, 24 h, dose 32 µg/ml

Compound `O=C(Nc1nnc(-c2cccs2)o1)c1ccc(S(=O)(=O)C(F)(F)F)cc1` has an MBC (Staphylococcus aureus [1]) of over 128 mg/L, an MIC (Staphylococcus aureus [2]) of 4 mg/L (≈ 9.92 µM) and an MIC (Staphylococcus aureus [3]) of 4 mg/L (≈ 9.92 µM). The MIC (Staphylococcus aureus [4]) was 8 mg/L (≈ 19.8 µM), the MIC (Enterococcus faecalis [5]) was 4 mg/L (≈ 9.92 µM) and the Activity (Caco-2) was “Non-Toxic”. It also gave an MIC (Staphylococcus aureus [6]) of 8 mg/L (≈ 19.8 µM), an MIC (Staphylococcus aureus [7]) of 8 mg/L (≈ 19.8 µM) and an MIC (Enterococcus faecalis [8]) of 4 mg/L (≈ 9.92 µM). The MIC (Staphylococcus aureus [9]) was 8 mg/L (≈ 19.8 µM), the MIC (Staphylococcus aureus [10]) was 0.5 mg/L (≈ 1.24 µM) and the inhibition (Acinetobacter baumannii) was “inactive”. For the same compound, the hemolysis at 1 h, 128 ug/ml [11] was 37%, the MIC (Staphylococcus aureus [12]) was 8 mg/L (≈ 19.8 µM) and the inhibition (Escherichia coli) was “inactive”. For the same compound, the “fractional inhibitory concentration index (FICI)” value (Staphylococcus aureus [13]) was 0.53, the “fractional inhibitory concentration index (FICI)” value (Staphylococcus aureus [14]) was 1.03 and the MIC (Staphylococcus aureus [15]) was 4 mg/L (≈ 9.92 µM). The MIC (Staphylococcus aureus [16]) was 4 mg/L (≈ 9.92 µM), the MIC [17] was 4 mg/L (≈ 9.92 µM) and the “fractional inhibitory concentration index (FICI)” value (Staphylococcus aureus [18]) was 0.63. For the same compound, the Activity (Staphylococcus aureus [19]) was 0.5 log10CFU/ml, the MIC (Staphylococcus aureus [20]) was 4 mg/L (≈ 9.92 µM) and the hemolysis at 1 h, 32 ug/ml [21] was 23%. The Activity (Staphylococcus aureus [22]) was 0.6 log10CFU/ml, the MIC (Staphylococcus aureus [23]) was 8 mg/L (≈ 19.8 µM) and the inhibition (Pseudomonas aeruginosa) was “inactive”. For the same compound, the Activity (J774) was “Non-Toxic”.
